The values below come from ChEMBL document CHEMBL5038590, “Discovery of G Protein-Biased Ligands against 5-HT7R” (J Med Chem, 2021).

Data set [1] has as its target T1, 5-hydroxytryptamine receptor 1A (Homo sapiens, UniProt P08908).
T1 sequence (P08908 whole entry): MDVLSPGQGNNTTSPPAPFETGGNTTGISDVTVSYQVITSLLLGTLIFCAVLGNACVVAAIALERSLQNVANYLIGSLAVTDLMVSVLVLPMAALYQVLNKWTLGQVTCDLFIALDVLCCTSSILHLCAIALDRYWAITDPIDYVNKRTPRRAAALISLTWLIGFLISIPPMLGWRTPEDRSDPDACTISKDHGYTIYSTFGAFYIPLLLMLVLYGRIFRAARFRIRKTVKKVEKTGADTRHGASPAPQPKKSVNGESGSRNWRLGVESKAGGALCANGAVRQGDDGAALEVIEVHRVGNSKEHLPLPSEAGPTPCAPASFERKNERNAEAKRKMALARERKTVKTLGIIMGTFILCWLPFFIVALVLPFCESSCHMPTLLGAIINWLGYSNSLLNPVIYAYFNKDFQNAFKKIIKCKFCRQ
Description: Binding affinity to 5-HT1AR (unknown origin). The essentials:
(§1)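 Run by the NIMH Psychoactive Drug Screening Program as competition radioligand binding on crude membranes of cells expressing the recombinant receptor. Eleven dilutions (0.05 nM–50 μM, prepared at 5× assay concentration) were made in 50 mM Tris-HCl, 10 mM MgCl₂, 1 mM EDTA, pH 7.4. Incubation was 1.5 h at rt in the dark, followed by GF/B filtration (0.3% PEI) and scintillation counting. IC₅₀ was converted to Ki; at least triplicate.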

A short description of data set [2]: Cmax in ICR mouse plasma at 10 mg/kg, ip measured upto 8 hrs by LC-MS/MS analysis. It counts as ADME, organism-based. Further details: route intraperitoneal, dose 10 mg/kg, time <=8. The essentials:
(§2)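 Male ICR mice, 7–8 weeks, 30 ± 5 g; single dose 1 mg/kg iv or 10 mg/kg ip (n = 4 each). Carotid artery blood at 0, 0.08 (iv only), 0.25, 0.5, 1, 2, 4, 6, 8 h. Plasma precipitated with acetonitrile containing internal standard, quantified by LC–MS/MS. Parameters by non-compartmental analysis; AUClast by trapezoidal rule; values mean ± SD.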

Data set [3] concerns the target T2, 5-hydroxytryptamine receptor 3A (Homo sapiens, UniProt P46098).
T2 sequence (P46098 whole entry): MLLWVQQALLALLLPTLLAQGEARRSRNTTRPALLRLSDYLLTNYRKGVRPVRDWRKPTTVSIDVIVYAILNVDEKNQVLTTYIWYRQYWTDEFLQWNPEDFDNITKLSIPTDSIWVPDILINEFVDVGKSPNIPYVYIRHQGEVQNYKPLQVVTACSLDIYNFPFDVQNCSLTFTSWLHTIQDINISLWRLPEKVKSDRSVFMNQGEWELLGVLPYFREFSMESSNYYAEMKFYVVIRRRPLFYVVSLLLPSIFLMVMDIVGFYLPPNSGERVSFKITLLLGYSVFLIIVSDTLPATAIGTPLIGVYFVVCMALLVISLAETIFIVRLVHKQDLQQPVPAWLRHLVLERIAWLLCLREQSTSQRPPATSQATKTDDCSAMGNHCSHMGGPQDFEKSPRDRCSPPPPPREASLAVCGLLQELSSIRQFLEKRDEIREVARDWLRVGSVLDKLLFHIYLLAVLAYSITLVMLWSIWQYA
Description: Binding affinity to 5-HT3R (unknown origin). Put shortly:
as §1

The nature of data set [4]: Clearance in ICR mouse plasma at 1 mg/kg, iv measured upto 8 hrs by LC-MS/MS analysis. It counts as ADME, organism-based. The essentials:
as §2

In data set [5] the target is 5-hydroxytryptamine receptor 6 (Homo sapiens, UniProt P50406). The data set can be described thus: Binding affinity to 5-HT6R (unknown origin). The essentials:
as §1

The nature of data set [6]: Half life in ICR mouse plasma at 10 mg/kg, ip measured upto 8 hrs by LC-MS/MS. It counts as ADME, organism-based. Put shortly:
as §2

Data set [7] relates to Mus musculus. Description: Effect on wild type mouse assessed as time taken for duration of self grooming at 5 mg/kg, ip pretreated for 10 mins in presence of SB269970 followed by compound addition and measured after 30 mins under 40 lux lighting (reference value: 43.7 +/- 10.8 sec). It counts as functional. Particulars: 0.5 h.
Data set [8] deals with 5-hydroxytryptamine receptor 1E (Homo sapiens, UniProt P28566). Description: Binding affinity to 5-HT1ER (unknown origin). Put shortly:
as §1

Data set [9] is described as follows: Stability of compound in human liver microsomes assessed as compound remaining at 1 uM preincubated for 5 mins followed by addition of NADPH generating system and incubated for 30 mins by LC/MS relative to control. It counts as ADME, Microsome. Particulars: time 35 min, read-out: Stability. The essentials:
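Human liver microsomes (0.5 mg/mL) in 0.1 M phosphate pH 7.4 with compound at 1 μM. Preincubated 5 min at 37 °C, then NADPH-generating system added and incubated 30 min at 37 °C. Quenched with acetonitrile containing internal standard, centrifuged, and supernatant analysed by LC/MS as percent compound remaining; verapamil as reference.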
Background: Microsomes from liver hold many membrane-bound enzymes, among them those of drug oxidation.

For data set [10], the target named is 5-hydroxytryptamine receptor 7 (Homo sapiens, UniProt P34969). The data set can be described thus: Displacement of [3H] D-lysergic acid diethylamide from 5-HT7R (unknown origin) transfected in HEK293 cells incubated for 1.5 hrs by microbeta scintillation counter analysis. It counts as cell-based. Particulars: read-out: Ki. On the technique in general: Displacement assays read how much labelled ligand stays bound in the presence of the test substance.

A short description of data set [11]: Tmax in ICR mouse plasma at 10 mg/kg, ip measured upto 8 hrs by LC-MS/MS analysis. Format: ADME, organism-based. The essentials: as §2
Data set [12] is described as follows: MRTinfinity in ICR mouse plasma at 10 mg/kg, ip measured upto 8 hrs by LC-MS/MS analysis. Format: ADME, organism-based. The essentials: as §2
The nature of data set [13]: Bioavailability in ICR mouse plasma at 10 mg/kg, ip measured upto 8 hrs by LC-MS/MS analysis. It counts as ADME, organism-based. The essentials: as §2
Data set [14] has as its system Mus musculus. The data set can be described thus: Effect on wild type mouse assessed as time taken for duration of self grooming at 5 mg/kg, ip after 30 mins under 40 lux lighting (reference value: 43.7 +/- 10.8 sec). Format: functional. Particulars: 0.5 h.
Data set [15] can be described thus: Volume of distribution in steady state in ICR mouse plasma at 1 mg/kg, iv measured upto 8 hrs by LC-MS/MS analysis. It counts as ADME, organism-based. Particulars: read-out: Vdss. Put shortly:
as §2

Data set [16] deals with CYP2D6 (Homo sapiens, UniProt P10635). Description: Inhibition of CYP2D6 in human liver microsomes assessed as remaining activity at 10 uM using dextromethorphan as substrate preincubated for 5 mins followed by addition of NADPH generating system and incubated for 15 mins by LC/MS relative to control. Format: ADME. Particulars: probe dextromethorphan, time 20 min, read-out: Activity. Put shortly: (§3)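 Human liver microsomes (0.25 mg/mL) in 0.1 M phosphate pH 7.4 with a five-substrate cocktail: phenacetin 50 μM, diclofenac 10 μM, S-mephenytoin 100 μM, dextromethorphan 5 μM, midazolam 2.5 μM. Compound at 0 (control) or 10 μM. Preincubated 5 min at 37 °C, NADPH-generating system added, 15 min at 37 °C. Stopped with acetonitrile plus internal standard; substrate metabolites measured by LC/MS.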

Data set [17] concerns the target CYP2C9 (Homo sapiens, UniProt P11712). Description: Inhibition of CYP2C9 in human liver microsomes assessed as remaining activity at 10 uM using diclofenac as substrate preincubated for 5 mins followed by addition of NADPH generating system and incubated for 15 mins by LC/MS relative to control. It counts as ADME. Particulars: probe diclofenac, time 20 min, read-out: Activity. Put shortly:
as §3

Chain of CYP2D6 (P10635 whole entry): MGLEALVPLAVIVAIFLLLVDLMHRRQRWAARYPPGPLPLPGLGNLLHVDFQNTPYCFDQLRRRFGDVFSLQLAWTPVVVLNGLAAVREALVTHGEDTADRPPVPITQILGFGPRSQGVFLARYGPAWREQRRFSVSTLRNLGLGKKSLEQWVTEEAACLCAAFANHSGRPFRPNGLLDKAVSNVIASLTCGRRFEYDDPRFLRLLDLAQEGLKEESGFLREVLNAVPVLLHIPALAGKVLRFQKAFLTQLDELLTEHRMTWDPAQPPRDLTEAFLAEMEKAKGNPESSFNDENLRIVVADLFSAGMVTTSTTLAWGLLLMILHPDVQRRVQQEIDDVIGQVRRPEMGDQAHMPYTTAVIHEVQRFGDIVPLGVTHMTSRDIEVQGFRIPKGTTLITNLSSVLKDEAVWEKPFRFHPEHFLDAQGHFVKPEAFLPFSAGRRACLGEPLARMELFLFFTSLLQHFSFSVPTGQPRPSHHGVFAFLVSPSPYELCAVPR
Chain of 5-hydroxytryptamine receptor 6 (P50406 whole entry): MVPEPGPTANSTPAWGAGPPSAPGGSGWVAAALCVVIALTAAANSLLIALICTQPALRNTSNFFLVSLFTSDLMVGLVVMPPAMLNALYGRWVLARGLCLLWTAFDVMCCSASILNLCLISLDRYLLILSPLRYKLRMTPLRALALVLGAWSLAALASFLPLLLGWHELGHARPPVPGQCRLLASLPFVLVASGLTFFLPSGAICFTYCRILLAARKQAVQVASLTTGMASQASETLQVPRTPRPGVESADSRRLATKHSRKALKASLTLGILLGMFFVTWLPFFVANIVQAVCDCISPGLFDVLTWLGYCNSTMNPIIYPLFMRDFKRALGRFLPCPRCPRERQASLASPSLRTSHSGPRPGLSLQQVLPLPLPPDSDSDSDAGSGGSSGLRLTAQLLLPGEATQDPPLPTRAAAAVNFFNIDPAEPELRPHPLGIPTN
Chain of CYP2C9 (P11712 whole entry): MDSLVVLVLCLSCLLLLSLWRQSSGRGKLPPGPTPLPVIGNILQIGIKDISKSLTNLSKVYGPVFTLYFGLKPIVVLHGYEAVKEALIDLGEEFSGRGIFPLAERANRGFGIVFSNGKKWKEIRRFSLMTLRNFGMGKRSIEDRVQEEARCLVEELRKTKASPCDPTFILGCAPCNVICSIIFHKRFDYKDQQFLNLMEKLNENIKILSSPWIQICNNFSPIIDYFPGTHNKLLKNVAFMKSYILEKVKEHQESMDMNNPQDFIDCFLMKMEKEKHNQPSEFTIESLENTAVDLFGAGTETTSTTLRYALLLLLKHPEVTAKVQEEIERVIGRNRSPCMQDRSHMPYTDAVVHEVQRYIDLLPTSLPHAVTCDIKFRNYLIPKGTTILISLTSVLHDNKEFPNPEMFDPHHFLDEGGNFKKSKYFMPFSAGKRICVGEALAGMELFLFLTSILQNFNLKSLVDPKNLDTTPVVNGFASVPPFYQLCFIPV
Chain of 5-hydroxytryptamine receptor 1E (P28566 whole entry): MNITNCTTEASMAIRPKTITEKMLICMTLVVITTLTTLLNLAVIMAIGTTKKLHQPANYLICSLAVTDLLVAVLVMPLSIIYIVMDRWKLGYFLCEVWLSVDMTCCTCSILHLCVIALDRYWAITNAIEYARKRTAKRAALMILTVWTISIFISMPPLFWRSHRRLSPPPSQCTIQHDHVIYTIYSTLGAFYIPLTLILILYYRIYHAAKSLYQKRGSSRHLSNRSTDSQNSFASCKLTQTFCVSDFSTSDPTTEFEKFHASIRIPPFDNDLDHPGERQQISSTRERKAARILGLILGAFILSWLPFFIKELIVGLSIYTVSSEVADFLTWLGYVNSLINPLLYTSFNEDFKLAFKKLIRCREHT
Chain of 5-hydroxytryptamine receptor 7 (P34969 whole entry): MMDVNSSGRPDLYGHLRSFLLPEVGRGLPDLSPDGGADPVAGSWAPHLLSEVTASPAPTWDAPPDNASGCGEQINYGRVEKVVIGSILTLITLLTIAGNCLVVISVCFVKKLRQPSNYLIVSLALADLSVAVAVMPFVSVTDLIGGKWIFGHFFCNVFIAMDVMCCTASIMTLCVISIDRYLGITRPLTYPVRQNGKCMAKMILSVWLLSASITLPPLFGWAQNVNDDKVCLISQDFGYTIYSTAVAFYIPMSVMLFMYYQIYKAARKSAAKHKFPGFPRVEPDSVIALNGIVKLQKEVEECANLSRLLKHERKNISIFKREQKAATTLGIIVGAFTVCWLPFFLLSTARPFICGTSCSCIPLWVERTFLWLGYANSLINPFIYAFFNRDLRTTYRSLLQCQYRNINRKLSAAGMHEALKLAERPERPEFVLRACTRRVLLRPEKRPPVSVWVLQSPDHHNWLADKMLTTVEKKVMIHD

One may read the Ki as the equilibrium dissociation constant of an inhibitor or competing ligand from its target. One may read the Cmax as the highest concentration seen after dosing. Broadly, the clearance is the rate of elimination divided by the concentration. As usually defined, the half-life is the time in which the quantity being followed falls by half. For orientation: Tmax means the time from dosing to the highest level. In general, MRT inf refers to the average time that molecules of a dose stay in the body. `CCNCCc1ccc(Cl)c(-c2ccccc2OC)c1.Cl`: the Ki in data set [1] is 52 nM; in [3], over 10000 nM; in [5], over 10000 nM; in data set [8], 2600 nM; in data set [10], 2.8 nM. This compound showed a Cmax in [2] of 348 ng/mL. In data set [4], the clearance worked out at 478 mL/min/kg. The half-life in data set [6] is 1 h. The Time in data set [7] stood at 70.8 s; in [14], 107 s. Besides, in data set [9], the remaining at 0.5 h, 1 µM was determined as 71.5%. For the same compound, the Tmax in data set [11] stood at 0.4 h. Moreover, the MRT inf in data set [12] was found to be 1.3 h. Further, in data set [13], the bioavailability was found to be 134%. Also, the Vd in data set [15] is 19.5 L/kg. The activity at 0.25 h, 10 µM in data set [16] was 88.7%; in data set [17], over 100%.
